Bioassay records from PubChem.
Shown are actives, neighbours in structure and some others; about 4.7% of the full set was active somewhere.
SKN-1 inh: inhibitors of C. elegans SKN-1. inhibition, % at 21.8 µM. C. elegans VP596 Pgst-4::GFP/RFP ratio, acrylamide-induced, 24 h. 360,000 tested, 0.49% active;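 active = interference check ratio from 0.5 to 1.5 plus GFP to RFP signal ratio inhibition reaching or exceeding a fixed threshold, cut at about 30% in these data, passing the limit was not always enough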
MPTP block: permeability transition pore inhibition | isolated mouse mitochondria, Ca2+ swelling absorbance, 30 min | inhibition, % at 10 µM | 360,000 tested, 1.4% active;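 active = inhibition of 50% or more, scaled per plate between neutral and stimulator controls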;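 also: 0% = DMSO wells given calcium and 100% = 1 mM EGTA wells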
NR3A LBD binder: NR3A (human) ligand-binding domain modulation | NR3A LBD differential scanning fluorimetry, Tm shift; 0% = protein alone, 100% = glycine-bound protein | Tm shift relative to glycine control, % at 25 µM | 340,000 tested, 2.5% active;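 active = melting temperature shift of at least 10% of the positive control shift, at one fixed dose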
ADAM17 inh: ADAM17 inhibition, QFRET primary screen; P78536; recombinant ADAM17, EDANS/DABCYL FRET peptide cleavage; inhibition, % at 6.95 µM; 370,000 tested, 0.83% active;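 active = inhibition above the mean of compounds lying between control limits plus 3 SD, set per campaign, cut at about 8.5% in these data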;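 also: 0% = DMSO-only wells as the low control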
Target sequence (P78536 215-824 limits assumed): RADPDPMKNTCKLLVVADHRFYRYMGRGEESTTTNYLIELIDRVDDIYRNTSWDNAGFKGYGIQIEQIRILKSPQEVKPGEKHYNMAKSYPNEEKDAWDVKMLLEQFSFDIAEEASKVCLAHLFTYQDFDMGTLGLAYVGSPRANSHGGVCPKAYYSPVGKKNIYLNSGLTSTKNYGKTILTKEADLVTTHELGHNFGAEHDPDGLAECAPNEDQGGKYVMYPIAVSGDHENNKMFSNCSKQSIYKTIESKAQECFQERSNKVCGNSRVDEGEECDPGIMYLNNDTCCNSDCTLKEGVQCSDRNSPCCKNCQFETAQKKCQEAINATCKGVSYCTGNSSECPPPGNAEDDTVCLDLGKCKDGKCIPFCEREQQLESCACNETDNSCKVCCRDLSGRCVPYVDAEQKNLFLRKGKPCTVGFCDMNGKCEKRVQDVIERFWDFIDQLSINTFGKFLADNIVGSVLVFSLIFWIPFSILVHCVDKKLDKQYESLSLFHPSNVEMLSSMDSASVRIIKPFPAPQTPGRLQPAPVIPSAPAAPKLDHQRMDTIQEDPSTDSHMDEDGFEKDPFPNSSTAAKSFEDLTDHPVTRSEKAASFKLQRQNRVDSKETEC
ADAM10 inh: ADAM10 inhibition, QFRET primary screen; 370,000 tested, 0.62% active; inhibition, % at 7 µM; O14672; recombinant ADAM10, EDANS/DABCYL FRET peptide cleavage, 3 h; AID 720582;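 active = inhibition above a per-campaign cutoff equal to the mean of compounds falling between control-based bounds plus 3 SD, cut at about 20% in these data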;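 also: 0% = DMSO wells while the 100% control is not disclosed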
MT1-MMP act inh: blocks activation of human MT1-MMP; P50281; HT1080 RFP-PRO-GFP cells, GFP/RFP ratio fluorescence, overnight; percent of plate control window, DMSO zero; GFP/RFP ratio change, % at 20 µM; 360,000 tested, 0.061% active; AID 651647;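 active = GFP/RFP ratio change of at least 30% with cell ATP level not reduced by more than half and red fluorescence within 50% of control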
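Assay system: HT1080 RFP-PRO-GFP cells | Dosing: 20 µM single dose, 1% DMSO | Incubation: Cells overnight before dosing, compound overnight, 37 °C, 5% CO2 | Evaluation: GFP/RFP fluorescence ratio | Control set: DMSO-only wells and HT1080 RFP-L50D-GFP cell wells as references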
An asterisk follows results filed as active; i = inactive; nt = no result given.

SMILES	SKN-1 inh	MPTP block	NR3A LBD binder	ADAM17 inh	ADAM10 inh	MT1-MMP act inh
CC1(C)OC(c2ccccc2)=C/C(=C/C=C2C(=O)c3ccccc3C2=O)O1	60*	26	-3	-1	-1	-13
Fc1ccc2[nH]c3c(c2c1)CN(C(=S)NCc1ccccc1)CC3	2	3	29*	0	-17	12
O=[N+]([O-])/C=C/c1cc2ccccc2[nH]1	-15	0	18*	1	6	-3
CCOc1cc(-c2nc(-c3ccccc3OC)no2)cc(OCC)c1OCC	2	5	11*	2	10	-7
O=C(Nc1ccc(N=Nc2ccccc2)cc1)c1ccc(Cl)cc1Cl	3	24	0	-3	-2	3
C[C@H]1CN([C@@H](C)CO)C(=O)c2cc(NC(=O)Nc3cccc4ccccc34)ccc2O[C@@H]1CN(C)Cc1ccc(-c2ccccc2)cc1	-12	2	11*	-12	-44	8
Cc1cc(C(=O)N/N=C/c2ccc(OCc3ccccc3)cc2)c(C)o1	6	0	14*	5	12	-4
Cn1c(Cc2cccs2)nnc1SCC(=O)Nc1ccc(OCc2ccccc2)cc1	nt	nt	nt	2	11	nt
COc1ccccc1/C=C1\SC(=S)N(CCC(=O)NNC(=O)c2ccccc2O)C1=O	2	3	11*	nt	nt	8
COc1ccc(N(C)S(=O)(=O)c2cccc(C(=O)Nc3ccc(-n4cnnn4)cc3)c2)cc1	15	3	26*	-1	-1	2
COc1ccc(-c2csc(NC(=S)NC(=O)c3cccs3)n2)cc1Br	3	2	38*	-4	-1	1
O=C(N/N=C/c1ccc(O)c(O)c1)c1cccc(S(=O)(=O)N2CCCCC2)c1	-8	-2	-7	-1	-1	2
COc1cc(CNC2CCCC2)cc(Cl)c1OCc1ccc(F)cc1	56*	15	-3	-2	4	3
Cc1ccc(-c2nn(-c3ccccc3)cc2C=C2SC(=S)N(CCS(=O)(=O)O)C2=O)cc1	12	2	nt	1	11	10
CCCOc1cc(C)c(S(=O)(=O)NCc2cccs2)cc1C	44*	0	-15	7	15	2
CC(=O)c1ccc(N2CCN(S(=O)(=O)c3ccc4c(c3)CC(C)N4C(C)=O)CC2)cc1 (centres undefined)	7	11	0	-13	-63	-3
COc1ccc(C(C)=O)cc1CC1(C)C(=O)Nc2ccc(OC(F)(F)F)cc21 (centres undefined)	11	1	nt	0	-5	1
COc1ccc2c(CC(=O)OCC(=O)c3ccc(F)cc3)coc2c1	-8	-2	19*	-7	-12	-6
COc1ccc(-n2ncc3c(NCC(C)C)ncnc32)cc1	8	0	17*	-5	-4	1
COc1ccc2oc(-c3ccc(NC(=O)c4ccc(N5CCOCC5)c([N+](=O)[O-])c4)cc3)nc2c1	7	24	37*	-3	-2	4
NC(=S)Nc1ccc(S(=O)(=O)c2ccc(NC(N)=S)cc2)cc1	19	-1	23*	2	6	2
C=CCOc1cccc(CNc2ccc3[nH]c(=O)[nH]c3c2)c1	4	0	0	-20	-49	6
CCOC(=O)c1nn(-c2ccccc2C)c2nc(Nc3ccccc3)cc(=O)n12	-12	-1	13*	-2	11	-2
O=C(c1ccccc1)c1ccccc1NC(=O)C1CCCN1Cc1ccccc1 (centres undefined)	6	2	1	0	1	-5
O=C(O)c1ccc(/C=N/NC(=O)C(O)(c2ccccc2)c2ccccc2)cc1	-1	0	0	-3	-2	2
SMILES	SKN-1 inh	MPTP block	NR3A LBD binder	ADAM17 inh	ADAM10 inh	MT1-MMP act inh
COc1ccc(C(=O)/C=C/Nc2cccc(O)c2)cc1	5	8	19*	0	-8	-64
Clc1ccc2c(SCC3CO3)c3ccccc3nc2c1 (centres undefined)	9	0	13*	-100	-393	0
O=C(/C=C/c1cccs1)N1CCc2ccccc21	35*	-1	0	4	6	-13
O=C(Nc1ccccc1)c1cnc[nH]1	31*	-2	2	-3	0	0
c1coc(CNc2ncnc3nc[nH]c23)c1	0	-1	0	-2	7	-4
CC(=O)Nc1ccccc1C(=O)C(=O)Nc1cccc(C(=O)NCC2CCCO2)c1 (centres undefined)	-9	-1	-2	-5	-8	6
O=C(c1cncc(Br)c1)N1CCc2ccccc2C1	6	-1	15*	-1	3	-12
COc1cc(/C=N/NC(=O)c2cc(-c3ccc4c(c3)OCO4)n[nH]2)ccc1O	2	1	28*	-4	8	9
CC(=O)C[C@H]1c2cc(C(F)(F)F)ccc2S(=O)(=O)N1Cc1ccccc1	9	-1	0	-4	8	1
N#C/C(=C\c1ccc(Cl)cc1)c1nc(-c2ccco2)cs1	52	1	-5	-3	-4	0
O=C1/C(=C\c2ccc(O)cc2)SC(=S)N1c1cccnc1	-7	23	29*	0	5	-69
CCCCNC(=O)C[C@@H]1C[C@@]2(C(=O)OC)CC(C)(C)CC=C2N(Cc2ccc3c(c2)OCO3)C1=O	4	1	nt	3	-2	0
Cc1ccccc1-c1noc(-c2cccs2)n1	88*	0	4	-1	-1	-3
c1ccc(Nc2ncnc3sccc23)cc1	1	-1	-19	-3	1	1
CC(=O)Nc1ccc(N2C(=O)c3ccc(C(=O)Nc4nnc(SCc5ccc(F)cc5)s4)cc3C2=O)cc1	4	4	10*	-2	2	6
COc1cccc(Oc2cn[nH]c2-c2ccc(OCC(=O)NN)cc2O)c1	-8	1	-2	-1	2	11
CCc1ccc(NC(=O)C2CC(=O)Nc3ncnn32)cc1 (centres undefined)	-13	0	21*	2	4	1
Nc1c(C(=O)Nc2ccccc2)c2nc3ccccc3nc2n1CCCN1CCOCC1	7	-2	18*	-13	-17	0
CCCCOC(=O)c1ccc(NC(C)=O)cc1	9	1	7	-5	-3	-1
CC1(C)CC(=O)C2=C(C1)c1c(ccc3ccccc13)NC2c1ccc(C(=O)O)cc1 (centres undefined)	5	0	-1	-454	i	-1
Cc1ccc(-n2c(C)cc(C(=O)CN3CCOCC3)c2C)cc1C	8	2	18*	-2	-10	2
Cc1c(C(=O)NCc2ccc3c(c2)OCO3)sc2nc(-c3ccccc3)cn12	12	-1	-9	-1	-4	-3
Cc1ccc(S(=O)(=O)/N=C2/NC(=O)/C(=C\c3cc(Br)cc(Br)c3O)S2)cc1	49	0	6	nt	nt	5
